Three compounds from ChEMBL document CHEMBL5705894, “SB1518, a novel macrocyclic pyrimidine-based JAK2 inhibitor for the treatment of myeloid and lymphoid malignancies” (Leukemia, 2011) can be followed below.

Calls of active or inactive are those of the source. The calls are words filed in the database; no cut-off is given here.

In series [1] the test system is Tyrosine-protein kinase JAK2 (Homo sapiens), O60674 [V617F]. The conditions noted are these: HEL 92.1.7, dose 1000.0 nM, time 3.0 hrs.
Series [2] can be described thus: Toxicity in athymic BALB/c nude mouse xenografted with mouse Ba/F3 cells harboring JAK2 V617F mutant assessed as weight loss at 150 mg/kg, po administered for 12 days. The class given is organism-based, BaF3. To be noted: in vivo, 288 h, time 12 day. The gist of the method: (§1)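 Ba/F3-JAK2V617F cells (2 × 10^6 in serum-free medium) were injected into the tail vein of BALB/c nude mice. From day 4 after inoculation, mice got SB1518 by oral gavage (10 ml/kg) at 50 or 150 mg/kg once daily. Groups held 10 mice, and four naive mice gave baseline values.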

The nature of series [3]: Induction of apoptosis in human EPC cells derived from polycythemia vera patients assessed as activation of caspase-3/7 level incubated for 16 hrs. It is filed as toxicity, cell-based. To be noted: human, epc, time 16 hrs.
Series [4] is described as follows: Cytotoxicity against human Myeloid progenitor cells assessed as inhibition of colony growth formation. It is filed as toxicity, cell-based, Myeloid progenitor cell. The gist of the method:
(§2)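 PBMCs from PV patients, 2–8 × 10^5 per plate, were plated in minimal methylcellulose medium with graded drug concentrations or DMSO, in triplicate. After 14 days, erythroid (BFU-E, CFU-E) and myeloid (CFU-M, CFU-GM) colonies were counted.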

Series [5] is described as follows: Toxicity in SCID Beige mouse xenografted with human SET2 cells assessed as hematocrit count at 150 mg/kg, po administered for 18 days by ScilVET abc hematology analyzer method. The class given is organism-based. To be noted: in vivo, 432 h, time 18 day.
A short description of series [6]: Cytotoxicity against human Erythroid progenitor cells assessed as inhibition of colony growth formation. The class given is toxicity, cell-based, Erythroid progenitor cell. The gist of the method: as §2
A short description of series [7]: Toxicity in athymic BALB/c nude mouse xenografted with mouse Ba/F3 cells harboring JAK2 V617F mutant assessed as platelet count at 150 mg/kg, po administered for 12 days by ScilVET abc hematology analyzer method. It is filed as organism-based, BaF3. To be noted: in vivo, 288 h, time 12 day. The method, boiled down: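 Engraftment model: BALB/c nude mice were given 2 × 10^6 Ba/F3-JAK2V617F cells i.v. by tail vein. Once-daily oral gavage (10 ml/kg) of 50 or 150 mg/kg began on day 4 after inoculation, with 10 mice per group and four naive mice as baseline. Blood counts were taken on a veterinary hematology analyzer.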

Series [8] can be described thus: Induction of apoptosis in human EPC cells derived from healthy volunteers assessed as activation of caspase-3/7 level incubated for 16 hrs. The class given is toxicity, cell-based.
Series [9] can be described thus: Toxicity in SCID Beige mouse xenografted with human SET2 cells assessed as increase in body weight at 150 mg/kg, po administered for 18 days relative to control. It is filed as organism-based. To be noted: in vivo, 432 h, time 18 day. A general note: Xenograft models place foreign cells or tissue in a host animal.
A short description of series [10]: Toxicity in athymic BALB/c nude mouse xenografted with mouse Ba/F3 cells harboring JAK2 V617F mutant assessed as liver weight at 150 mg/kg, po administered for 12 days relative to control. It is filed as organism-based, BaF3. To be noted: in vivo, 288 h, time 12 day. The method, boiled down:
as §1

The nature of series [11]: Toxicity in SCID Beige mouse xenografted with human SET2 cells assessed as leukopenia at 150 mg/kg, po administered for 18 days by ScilVET abc hematology analyzer method. It is filed as organism-based. To be noted: in vivo, 432 h, time 18 day.
Series [12] is described as follows: Toxicity in SCID Beige mouse xenografted with human SET2 cells assessed as platelet count at 150 mg/kg, po administered for 18 days by ScilVET abc hematology analyzer method. To be noted: in vivo, 432 h, time 18 day. It is filed as organism-based.
Series [13] in a line: Toxicity in SCID Beige mouse xenografted with human SET2 cells assessed as decrease in body weight at 75 mg/kg, po administered for 18 days relative to control. The class given is organism-based. More on the design: scale not given: the % may be the effect or the level left. The conditions noted are these: in vivo, 432 h, time 18 day.
A short description of series [14]: Toxicity in athymic BALB/c nude mouse xenografted with mouse Ba/F3 cells harboring JAK2 V617F mutant assessed as hematocrit count at 150 mg/kg, po administered for 12 days by ScilVET abc hematology analyzer method. The conditions noted are these: in vivo, 288 h, time 12 day. It is filed as organism-based, BaF3. The gist of the method: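 BALB/c nude mice were injected in the tail vein with 2 × 10^6 Ba/F3-JAK2V617F cells in serum-free medium. Oral dosing at 50 or 150 mg/kg once daily began on day 4, with 10 mice per group and 4 naive baseline mice. Blood counts were taken on a hematology analyzer.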

Series [15] in a line: AUC (0 to infinity) in athymic BALB/c nude mouse xenografted with mouse BaF3 cells at 150 mg/kg, po administered for 24 hrs by HPLC analysis. It is filed as ADME, organism-based. To be noted: in vivo.
Series [16] in a line: Toxicity in athymic BALB/c nude mouse xenografted with mouse Ba/F3 cells harboring JAK2 V617F mutant assessed as spleen weight at 150 mg/kg, po administered for 13 days relative to control. To be noted: in vivo, 312 h.
Series [17] in a line: Cytotoxicity against human EPC cells derived from healthy volunteers assessed as inhibition of cell viability incubated for 48 hrs by CellTiterGlo assay. The class given is toxicity, cell-based. The gist of the method:
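Erythroid progenitors expanded from PBMCs of PV patients or normal volunteers using a 2-step protocol. On day 12 of expansion, cells were exposed to compound for 48 h and viability was read by CellTiter-Glo. Day-12 cells were phenotyped by CD71/CD235A flow staining.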
For orientation: Cellular ATP, detected with luciferase, serves as a proxy for viable cell number.

For another series, the system named is BaF3. The series can be described thus: Cytotoxicity against mouse BaF3 cells expressing JAK2 V617F mutant xenografted in athymic BALB/c nude mouse assessed as inhibition of cell viability administered for 24 hrs by CellTiterGlo assay. The class given is toxicity, cell-based. The conditions noted are these: in vivo, po, 150 mg/kg.

Sequence of Tyrosine-protein kinase JAK2 (Homo sapiens), O60674 [V617F] (O60674 whole entry V617F): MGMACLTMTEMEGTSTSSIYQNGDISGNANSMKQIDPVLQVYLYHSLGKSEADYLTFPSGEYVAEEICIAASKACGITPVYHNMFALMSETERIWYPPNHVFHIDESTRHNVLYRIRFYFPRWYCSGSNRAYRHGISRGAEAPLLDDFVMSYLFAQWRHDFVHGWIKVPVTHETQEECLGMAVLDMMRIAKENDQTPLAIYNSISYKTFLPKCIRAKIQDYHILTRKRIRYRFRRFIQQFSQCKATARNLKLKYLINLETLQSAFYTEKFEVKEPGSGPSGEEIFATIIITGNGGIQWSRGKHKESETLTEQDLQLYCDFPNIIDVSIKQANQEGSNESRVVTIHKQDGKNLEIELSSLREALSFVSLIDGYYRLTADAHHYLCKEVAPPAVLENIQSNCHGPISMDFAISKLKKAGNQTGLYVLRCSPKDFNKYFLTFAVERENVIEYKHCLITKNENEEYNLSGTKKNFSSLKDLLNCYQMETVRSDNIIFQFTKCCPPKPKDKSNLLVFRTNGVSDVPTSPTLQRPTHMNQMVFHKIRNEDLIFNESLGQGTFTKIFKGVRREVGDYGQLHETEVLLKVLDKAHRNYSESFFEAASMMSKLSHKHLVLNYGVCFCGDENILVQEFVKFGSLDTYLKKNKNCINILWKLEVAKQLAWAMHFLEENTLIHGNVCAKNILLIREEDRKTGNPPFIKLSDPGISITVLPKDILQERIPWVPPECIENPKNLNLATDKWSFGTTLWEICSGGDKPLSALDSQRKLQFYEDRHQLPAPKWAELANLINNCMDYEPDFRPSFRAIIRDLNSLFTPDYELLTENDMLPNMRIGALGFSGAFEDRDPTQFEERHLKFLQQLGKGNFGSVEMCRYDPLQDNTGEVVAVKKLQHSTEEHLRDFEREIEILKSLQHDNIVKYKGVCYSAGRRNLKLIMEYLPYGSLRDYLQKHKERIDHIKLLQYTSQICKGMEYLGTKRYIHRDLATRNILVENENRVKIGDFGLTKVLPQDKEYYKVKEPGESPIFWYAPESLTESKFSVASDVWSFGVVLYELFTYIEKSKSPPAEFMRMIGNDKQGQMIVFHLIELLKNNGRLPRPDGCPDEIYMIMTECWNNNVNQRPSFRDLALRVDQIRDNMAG

As to `CC(C)(C)c1nc2c3ccc(F)cc3c3c(=O)[nH]ccc3c2[nH]1`, the inhibition entry in series [1] is “Active”.
Still for that read-out and setting: under `Cc1cnc(Nc2ccc(OCCN3CCCC3)cc2)nc1Nc1cccc(S(=O)(=O)NC(C)(C)C)c1` stands “Active”.
As usually defined, the IC50 is the concentration that inhibits the measured activity by half. Usually EC50 stands for the concentration at which the effect is half-maximal. Usually AUC(0-inf) stands for total exposure, with the tail of the curve extrapolated. As to `C1=C/COCc2cc(ccc2OCCN2CCCC2)Nc2nccc(n2)-c2cccc(c2)COC/1` [PACRITINIB], the Activity entry in [2] is “Non-Toxic”; in [3], “Dose-Dependent Effect”; in [5], “Non-Toxic”; in series [7], “Non-Toxic”; in series [8] (epc, 16 h), “Dose-Dependent Effect”; in [9], 0.2%. The Activity was 92% in [10]; “Non-Toxic” in series [11]; “Non-Toxic” in series [12]; 10.1% in series [13]; “Non-Toxic” in series [14]; 60% in series [16]. Also, the IC50 in [4] and in series [6] was 63 nM throughout. In series [8] (EPC cells derived from healthy volunteers), the EC50 at 16 h was determined as 224 nM. For the same compound, the AUC(0-inf) in [15] came to 220 ng·h/mL. The IC50 at 48 h in series [17] stood at 230 nM. In addition, the FIC50 in the series on BaF3 was 0.16 µM.
